The full list was thinned out, with hits kept by preference.
CHOP UPR activ: activators of apoptotic arm of unfolded protein response (CHOP) | CHO-CHOP luciferase reporter, UPR activation, luminescence; percent of tunicamycin response over DMSO baseline | actives 0.34% (n = 330,000) | activation, % at 10 µM;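 active = at 10 µM dose, activation of 40% or more, normalized to positive control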;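 note: 100% = tunicamycin at 10 µg/mL and 0% = DMSO alone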
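Material: CHO-CHOP cells, stable luciferase reporter of PERK-eIF2a-CHOP signalling; quantity: 500 reporter cells seeded per well; buffer or medium: F12 medium containing 10% fetal bovine serum; compound: one dose, 10 µM in 0.5% DMSO; incubation: 6 h compound treatment, 37 °C; measured by: Steady-Glo luciferase luminescence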
XBP1 UPR activ: adaptive UPR (XBP1) activation; activation, % at 20 µM; CHO-XBP1 luciferase reporter, IRE1-XBP1 UPR activation, luminescence; percent of tunicamycin response, DMSO as zero; AID 463104; actives 0.33% (n = 330,000);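 active = versus positive control, 20 µM dose yields 30% or more activation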;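 note: 100% = tunicamycin at 10 µg/mL and 0% = DMSO only wells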
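Material: CHO cell line with stable XBP1 luciferase reporter; schedule: 16-18 h cell attachment at 37 °C, then 6 h compound exposure; signal: glow luminescence from Steady-Glo reagent; medium: serum-containing F12 medium, 10% FBS; benchmarks: tunicamycin 10 µg/mL and vehicle-only wells; read-out: percent activation relative to tunicamycin reference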
Jurkat NFkB inh: lowers PMA/ionomycin-induced NF-kB signal in Jurkat cells; PMA/ionomycin-induced NF-kB luciferase reporter, luminescence; inhibition, % at 4 µM; actives 0.53% (n = 330,000); AID 435003; in the data active = inhibition above about 50%
697 NFkB inh: lowers PMA/ionomycin-induced NF-kB signal in 697 B cells; 697 B-cell NF-kB luciferase reporter, 16 h; inhibition, % at 4 µM; actives 0.33% (n = 330,000); AID 435022; in the data active = inhibition above about 35%
CHOP inh: CHOP inhibition in unfolded protein response; actives 3.8% (n = 220,000); inhibition, % at 10 µM; CHO-K1 CHOP-promoter luciferase, tunicamycin-induced, 15-18 h;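 active = compounds that reduced the stress-induced luciferase reporter signal by more than about 70% of percent inhibition, limit read from the data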;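 note: 0% = tunicamycin plus vehicle and 100% = wells without tunicamycin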
Jurkat NFkB conf: inhibitors of the PMA/ionomycin-induced NF-kB reporter in Jurkat cells, retest; shares compounds with Jurkat NFkB inh; Jurkat NF-kB luciferase, 16 h; inhibition, % at 4 µM; actives 27% (n = 2,700);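 active = inhibition reaching about 45% at 4 µM in either replicate, limit read from the data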;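 note: plate controls were PMA/ionomycin stimulated DMSO wells for no effect and unstimulated DMSO wells for full effect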
* hit, by the source's call; nt = not tested or not shown.

SMILES | CHOP UPR activ | XBP1 UPR activ | Jurkat NFkB inh | 697 NFkB inh | CHOP inh | Jurkat NFkB conf
COc1ccc(OC)c(N2CC(O)=C(c3nc4ccccc4s3)C2=N)c1 | -1 | -4 | 3 | 4 | 6 | nt
NC(N)=Nc1nc(C2COc3ccccc3O2)cs1 (configuration not stated) | 2 | -3 | -167 | -239 | 20 | -87
C#CCOc1ccc(Cl)cc1/C=N/O | 0 | 2 | 6 | -2 | 18 | nt
COc1cc(C(=O)NC2=C(C#N)CCC2)cc(OC)c1OC | -2 | -2 | 10 | 9 | 10 | nt
O=C(Nc1ccc2nsnc2c1)c1ccc2c(c1)OCO2 | 0 | 1 | -166 | -159 | 30 | -72
CC(C)(C)CN1CCNC(=O)C1CC(=O)N1CCN(c2ccccc2)CC1 (configuration not stated) | -1 | -1 | 11 | 18 | 5 | nt
O=C(Nc1nccs1)c1cc2c(s1)-c1ccccc1OC2 | 4 | 8 | -75 | -103 | 61 | nt
O=C(CCCn1c(=S)[nH]c2ccsc2c1=O)Nc1ccc2c(c1)OCCO2 | -6 | -3 | -16 | -15 | 14 | nt
CCOc1cc(CNCCCN2CCOCC2)cc(Br)c1OCC(=O)Nc1cccc(C(F)(F)F)c1 | 3 | 0 | 60* | 18 | 40 | 8
CCC(C)c1ccc(S(=O)(=O)N2CCN(S(=O)(=O)c3ccc(NC(C)=O)cc3)CC2)cc1 (configuration not stated) | 0 | -3 | 18 | 4 | nt | nt
Cc1ccc(S(=O)(=O)/N=C2\C=C(Nc3ccc(O)cc3)C(=O)c3ccccc32)cc1 | -2 | -7 | 64* | 19 | nt | 99*
COc1ccnc(-n2cccc2C#N)c1C#N | -1 | 0 | -17 | -32 | 11 | nt
CC(Cc1ccccc1)N1C(=O)c2cccc([N+](=O)[O-])c2C1=O (configuration not stated) | 2 | -1 | -7 | 22 | nt | nt
CC1CC(C)CN(S(=O)(=O)c2ccc(NC(=O)c3ccc(=O)[nH]c3)cc2)C1 (configuration not stated) | 2 | -1 | 54* | -36 | nt | 49*
Fc1ccccc1-c1nc(-c2ccc(Cl)cc2)no1 | 3 | -3 | -176 | -247 | nt | -76
CCCCn1c(SCC(=O)N2CCOCC2)nnc1-c1cccs1 | -1 | -1 | -6 | -5 | 22 | nt
Cn1c(N)c(C(=O)COC(=O)c2ccc(-c3ccccc3)cc2)c(=O)n(C)c1=O | 0 | -4 | 20 | -6 | nt | nt
COc1cc2c(cc1O)CC[C@@H]1[C@@H]2CC[C@]2(C)[C@@H](O)CC[C@@H]12 | -1 | 7 | 61* | -43 | 2 | 54*
Cc1cc(/C=C2\SC(=O)N(C)C2=O)c(C)n1-c1ccc(S(N)(=O)=O)cc1 | 0 | -4 | -10 | -12 | nt | nt
CN(C)CCCNc1ccc(-c2cc(Nc3cccc(Cl)c3)ncn2)cn1 | 3 | -1 | -9 | -14 | -40 | nt
O=C(Nc1ccc(Cl)cc1)Nc1ccc2c(c1)OCO2 | 7 | 2 | -151 | -99 | nt | -32
O=C(/C=C/c1ccccc1)NCC(=O)N/N=C/c1cccs1 | -1 | -3 | -1 | -21 | nt | nt
COC(=O)c1nn(-c2ccccc2)c(Sc2ccc(Cl)cc2)c1/C=N/O | 2 | -3 | -11 | -26 | 40 | nt
COc1ccc(/C=C/c2nc(-c3ccccc3O)n(-c3ccccc3)n2)cc1 | 3 | 0 | -15 | -15 | 61 | nt
Cc1ccc(OC(=O)CN2C(=O)c3ccccc3C2=O)cc1C | 2 | -1 | 3 | 4 | nt | nt
SMILES | CHOP UPR activ | XBP1 UPR activ | Jurkat NFkB inh | 697 NFkB inh | CHOP inh | Jurkat NFkB conf
COC(=O)c1ccc(NC(=S)Nc2ccccn2)cc1 | 4 | 1 | -164 | -133 | -13 | -69
COc1ccc(-c2cc(C(=O)NCC(C)C)no2)cc1 | 2 | -2 | -157 | -138 | 16 | -90
COc1cccc(/C=C/C(=O)Nc2ccc3c(c2)OCCO3)c1OC | -2 | -3 | -183 | -52 | 4 | -108
Cc1nnc(SCc2ccc(F)cc2)n1NC/C=C/c1ccccc1 | 0 | -4 | 23 | -1 | 32 | nt
COc1cc(OC)cc(C(=O)NC(C)CNc2ccc(Cl)cc2[N+](=O)[O-])c1 (configuration not stated) | -1 | -3 | 10 | 10 | nt | nt
CCOC(=O)N1CCN(S(=O)(=O)c2c[nH]c(C(=O)OC)c2)CC1 | 1 | -6 | 19 | 7 | nt | nt
Cc1ccnc2c1ccc1cccnc12 | -1 | -4 | 69* | -14 | nt | 64*
COC(=O)C1=C(C)N(Cc2ccccc2)C(=NCC(C)C)N[C@H]1c1cccc(C(F)(F)F)c1 | 3 | 15 | 6 | 14 | nt | nt

Assay outcomes (PubChem)
